Assays:
Format in all cases: functional
[1] = organism: Rattus norvegicus; test: Hypolipidemic effects(liver weight) in male rats
Summary of the method: (§1)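 Male rats, 10 per group, fed 7 days on chow with 10% fat (5.5% added peanut oil), 1.5% cholesterol and 0.1% cholic acid. Oral gavage on days 4-7 in 4% acacia, usually 50 mg/kg daily. Fasted overnight, killed day 8, atrial blood into EDTA. Plasma cholesterol, TG and HDL cholesterol (after MnCl2/heparin precipitation) by Autoanalyzer. % change vs controls, Student's t test.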

[2] = system: Rattus norvegicus; test: Hypolipidemic effects (low-density lipoprotein (LDL) cholesterol) in male rats; Compound was screening orally at 50 mg/Kg; summary of the method: as §1
[3] = organism: Rattus norvegicus; test: Hypolipidemic effects(plasma TG) in male rats; summary of the method: as §1
[4] = organism: Rattus norvegicus; test: Hypolipidemic effects(plasma cholesterol) in male rats; summary of the method: as §1
[5] = system: Rattus norvegicus; test: Hypolipidemic effects (high-density lipoprotein (HDL) cholesterol) in male rats; Compound was screening orally at 50 mg/Kg; summary of the method: as §1

COC(=O)C(C)(C)CCCOc1cc(OCCCC(C)(C)C(=O)OC)c(C(C)(C)C)cc1C(C)(C)C
Change [1]: 0%
Change [2]: 0%
Change [3]: 0%
Change [4]: 0%
Change [5]: 0%

CC(C)(CCCOc1ccc(OCCCC(C)(C)C(=O)O)c(C(O)c2ccccc2)c1)C(=O)O (configuration not stated)
Change [1]: 16%
Change [2]: -42%
Change [3]: 27%
Change [4]: -17%
Change [5]: 410%

COC(=O)C(C)(C)CCCOc1cc(OCCCC(C)(C)C(=O)OC)c(Cl)cc1Cl
Change [1]: 0%
Change [2]: 0%
Change [3]: 0%
Change [4]: 0%
Change [5]: 0%

COC(=O)C(C)(C)CCCOc1cccc(OCCCC(C)(C)C(=O)OC)c1NC(C)=O
Change [1]: 0%
Change [2]: 0%
Change [3]: 0%
Change [4]: 0%
Change [5]: 0%

CC(C)(CCCOc1ccc(-c2ccc(OCCCC(C)(C)C(=O)O)cc2)cc1)C(=O)O
Change [1]: 15%
Change [3]: 0%
Change [4]: -30%
Change [5]: 138%

COC(=O)C(C)(C)CCCOc1cc(C(C)(C)C)c(OCCCC(C)(C)C(=O)OC)cc1C(C)(C)C
Change [1]: 0%
Change [3]: -15%
Change [4]: 0%
Change [5]: 0%

COC(=O)C(C)(C)CCCOc1ccc(OCCCC(C)(C)C(=O)OC)c(C#N)c1C#N
Change [1]: 0%
Change [2]: 0%
Change [3]: 0%
Change [4]: 0%
Change [5]: 0%

CC(C)(CCCOc1ccc(S(=O)(=O)c2ccc(OCCCC(C)(C)C(=O)O)cc2)cc1)C(=O)O
Change [1]: 10%
Change [2]: 0%
Change [3]: 0%
Change [4]: 0%
Change [5]: 26%

COC(=O)c1c(OCCCC(C)(C)C(=O)OC)cccc1OCCCC(C)(C)C(=O)OC
Change [1]: 0%
Change [2]: 0%
Change [3]: 0%
Change [4]: 0%
Change [5]: 21%

CC(C)(CCCCOc1ccc(OCCCCC(C)(C)C(=O)O)c(-c2ccccc2)c1)C(=O)O
Change [1]: 8%
Change [2]: -53%
Change [3]: 0%
Change [4]: -49%
Change [5]: 51%

COC(=O)C(C)(C)CCCOc1ccc(OCCCC(C)(C)C(=O)OC)c(/C=N/N=C(\N)S)c1
Change [1]: 0%
Change [2]: 0%
Change [3]: 0%
Change [4]: 0%
Change [5]: 0%

CC(C)(CCCOc1cccc(OCCCC(C)(C)C(=O)O)c1)C(=O)O
Change [1]: 17%
Change [3]: 0%
Change [4]: -52%
Change [5]: 294%

COC(=O)C(C)(C)CCCOc1ccc(Cl)c(OCCCC(C)(C)C(=O)OC)c1
Change [1]: 8%
Change [2]: 80%
Change [3]: 0%
Change [4]: -42%
Change [5]: 37%

C/C=C/c1cc(OCCCC(C)(C)C(=O)OC)ccc1OCCCC(C)(C)C(=O)OC
Change [1]: 29%
Change [2]: -66%
Change [3]: -31%
Change [4]: -39%
Change [5]: 268%

CC(C)(CCCOc1ccc(OCCCC(C)(C)C(=O)O)c(-c2ccc(Cl)cc2Cl)c1)C(=O)O
Change [1]: 0%
Change [2]: -54%
Change [3]: -20%
Change [4]: -45%
Change [5]: 64%

CCC(O)c1cc(OCCCC(C)(C)C(=O)O)ccc1OCCCC(C)(C)C(=O)O (configuration not stated)
Change [1]: 34%
Change [2]: -62%
Change [3]: 0%
Change [4]: 0%
Change [5]: 947%

COC(=O)C(C)(C)CCCOc1ccc(C=O)c(OCCCC(C)(C)C(=O)OC)c1
Change [1]: 11%
Change [2]: -30%
Change [3]: 0%
Change [4]: -18%
Change [5]: 79%

COC(=O)C(C)(C)CCCOc1ccccc1OCCCC(C)(C)C(=O)OC
Change [1]: 0%
Change [3]: -30%
Change [4]: -40%
Change [5]: 0%

CC(C)(CCCOc1ccc(OCCCC(C)(C)C(=O)O)c(-c2ccccc2Cl)c1)C(=O)O
Change [1]: 23%
Change [2]: -38%
Change [3]: 38%
Change [4]: 0%
Change [5]: 480%

COc1ccc(-c2cc(OCCCC(C)(C)C(=O)O)ccc2OCCCC(C)(C)C(=O)O)cc1
Change [1]: 0%
Change [2]: -38%
Change [3]: -30%
Change [4]: -30%
Change [5]: 52%

COC(=O)C(C)(C)CCCOc1ccc(OCCCC(C)(C)C(=O)OC)c(-c2nnco2)c1
Change [1]: 11%
Change [2]: -33%
Change [3]: 0%
Change [4]: -26%
Change [5]: 31%

COC(=O)C(C)(C)CCCOc1cccc(OCCCC(C)(C)C(=O)OC)c1C
Change [1]: 33%
Change [3]: -15%
Change [4]: -37%
Change [5]: 385%

CC(C)(CCCOc1ccc(OCCCC(C)(C)C(=O)Oc2ccc(C(C)(C)C)cc2)cc1)C(=O)Oc1ccc(C(C)(C)C)cc1
Change [1]: 0%
Change [2]: 0%
Change [3]: 0%
Change [4]: 0%
Change [5]: 0%

COC(=O)C(C)(C)CCCOc1cc(C)c(OCCCC(C)(C)C(=O)OC)cc1C
Change [1]: 14%
Change [2]: -64%
Change [3]: 27%
Change [4]: -30%
Change [5]: 688%

CCCCCCCCCCCCc1ccc(OCCCC(C)(C)C(=O)O)cc1OCCCC(C)(C)C(=O)O
Change [1]: 0%
Change [2]: -12%
Change [3]: 0%
Change [4]: 0%
Change [5]: 0%

Cc1cc(OCCCC(C)(C)C(=O)O)c(C)c(C)c1OCCCC(C)(C)C(=O)O
Change [1]: 21%
Change [3]: 42%
Change [4]: -37%
Change [5]: 165%

CC(C)(CCCOc1ccc(OCCCC(C)(C)C(=O)OCc2cccnc2)c(-c2ccccc2)c1)C(=O)OCc1cccnc1
Change [1]: 19%
Change [2]: 0%
Change [3]: 0%
Change [4]: 63%
Change [5]: 594%

COC(=O)C(C)(C)CCCOc1cc(C)cc(OCCCC(C)(C)C(=O)OC)c1
Change [1]: 18%
Change [3]: -53%
Change [4]: -62%
Change [5]: 262%

CCOC(=O)C(C)(C)CCCOc1ccc(OCCCC(C)(C)C(=O)OCC)c(-c2ccccc2)c1
Change [1]: 20%
Change [2]: -18%
Change [3]: 0%
Change [4]: 43%
Change [5]: 536%

COC(=O)C(C)(C)CCCOc1ccc(C(C)(C)c2ccc(OCCCC(C)(C)C(=O)OC)cc2)cc1
Change [1]: 0%
Change [2]: 0%
Change [3]: 0%
Change [4]: 0%
Change [5]: 0%

COC(=O)C(C)(C)CCCOc1ccc(OCCCC(C)(C)C(=O)OC)c(C2CCCCC2)c1
Change [1]: 6%
Change [2]: -54%
Change [3]: -24%
Change [4]: -49%
Change [5]: 35%

COC(=O)c1ccc(OCCCC(C)(C)C(=O)OC)cc1OCCCC(C)(C)C(=O)OC
Change [1]: 0%
Change [2]: 0%
Change [3]: 0%
Change [4]: 0%
Change [5]: 0%

CC(C)(CCCOc1ccc(Sc2ccc(OCCCC(C)(C)C(=O)O)cc2)cc1)C(=O)O
Change [1]: 0%
Change [3]: 20%
Change [4]: -35%
Change [5]: 0%

COC(=O)C(C)(C)CCCOc1ccc(OCCCC(C)(C)C(=O)OC)c(C(C)=O)c1
Change [1]: 21%
Change [2]: -39%
Change [3]: 20%
Change [4]: 0%
Change [5]: 381%

Source: ChEMBL document CHEMBL1122242, “Phenylenebis(oxy)bis[2,2-dimethylpentanoic acid]s: agents that elevate high-density lipoproteins” (1983)
